pIC50: −log10 of the molar value.
Experiments:
[1] = system: UACC-257; test: NCI 60-cell line screen; format: cell-based, human
Outline: (§1)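 Test compounds were submitted to the National Cancer Institute and run under NCI's standard 60-cell-line protocols. Read-outs were taken from percent-growth versus log-concentration curves.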

[2] = system: NCI-H322M; test: NCI 60-cell line screen; format: cell-based, human
[3] = system: HL-60(TB); settings: leukemia
[4] = system: DU-145; test: NCI 60-cell line screen; format: cell-based, human
[5] = system: 786-0; test: NCI 60-cell line screen; format: cell-based, human
[6] = system: NCI-H23; test: NCI 60-cell line screen; format: cell-based, human
[7] = system: T-47D; test: NCI 60-cell line screen; format: cell-based, human
Outline: as §1

[8] = system: OVCAR-5; test: NCI 60-cell line screen; format: cell-based, human
Outline: as §1

[9] = system: MOLT-4; test: NCI 60-cell line screen; format: cell-based, human
[10] = system: OVCAR-4; test: NCI 60-cell line screen; format: cell-based, human
[11] = system: NCI/ADR-RES; test: NCI 60-cell line screen; format: cell-based, human
[12] = system: HS 578T; test: NCI 60-cell line screen; format: cell-based, human
[13] = system: SF-295; test: NCI 60-cell line screen; format: cell-based, human
Outline: as §1

[14] = system: ACHN; test: NCI 60-cell line screen; format: cell-based, human
[15] = system: SNB-19; test: NCI 60-cell line screen; format: cell-based, human
Outline: as §1

[16] = system: SK-MEL-2; test: NCI 60-cell line screen; format: cell-based, human
Outline: as §1

[17] = system: UO-31; test: NCI 60-cell line screen; format: cell-based, human
Outline: as §1

[18] = system: OVCAR-3; test: NCI 60-cell line screen; format: cell-based, human
[19] = system: K-562; test: NCI 60-cell line screen; format: cell-based, human
[20] = system: CCRF-CEM; test: NCI 60-cell line screen; format: cell-based, human
[21] = system: COLO 205; test: NCI 60-cell line screen; format: cell-based, human
[22] = system: Fibro cell line; test: % inhibition on normal cell line; format: cell-based
[23] = system: HCT-116; test: NCI 60-cell line screen; format: cell-based, human
[24] = system: SF-268; test: NCI 60-cell line screen; format: cell-based, human
Outline: as §1

[25] = system: IGROV1; test: NCI 60-cell line screen; format: cell-based, human
[26] = system: HCC-2998; test: NCI 60-cell line screen; format: cell-based, human
[27] = system: Escherichia coli; test: Disc diffusion antimicrobial test; format: cell-based; settings: Escherichia coli, 24 h, read-out: zone of inhibition (diameter of inhibition)
Outline: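 Disc diffusion on nutrient agar, test compound at 100 μg/mL with DMSO as solvent. Plates incubated at 37 °C for 24 h after inoculation, then zone of inhibition measured and compared with standards. Controls were DMSO, amoxicillin, ciprofloxacin and tetracycline.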

For `O=C(CNc1ccc([N+](=O)[O-])cc1)Nc1nc2ccccc2s1` [OMS5, N-(1,3-benzothiazol-2-yl)-2-(4-nitroanilino)acetamide], the GI50 ([1]; Homo sapiens, UACC-257) was 1300 nM, the pIC50 ([1]; Homo sapiens, UACC-257) was 5.60 and the CC50 ([1]; Homo sapiens, UACC-257, read-out: LC50) was 6300 nM. It also gave a TGI ([1]; UACC-257, melanoma) of 2800 nM, a GI50 ([2]; Homo sapiens) of 1100 nM and a pIC50 ([2]; Homo sapiens) of 5.60. It also gave a CC50 ([2]; Homo sapiens, read-out: LC50) of 28800 nM, a TGI ([2]; non-small cell lung cancer) of 4100 nM and a TGI [3] of 14000 nM. It also gave a TGI ([4]; DU-145, prostate cancer) of 12000 nM, a GI50 ([4]; Homo sapiens, DU-145) of 800 nM and a pIC50 ([4]; Homo sapiens, DU-145) of 5.74. It also gave a CC50 ([4]; Homo sapiens, DU-145, read-out: LC50) of 52500 nM, a TGI ([5]; 786-0, renal cancer) of 12000 nM and a GI50 ([5]; Homo sapiens, 786-0) of 500 nM. For the same molecule, the pIC50 ([5]; Homo sapiens, 786-0) was 6.05, the CC50 ([5]; Homo sapiens, 786-0, read-out: LC50) was 43700 nM and the GI50 ([6]; Homo sapiens, NCI-H23) was 1000 nM. The pIC50 ([6]; Homo sapiens, NCI-H23) was 5.68, the CC50 ([6]; Homo sapiens, NCI-H23, read-out: LC50) was 7800 nM and the TGI ([6]; NCI-H23, non-small cell lung cancer) was 2800 nM. For the same molecule, the GI50 ([7]; Homo sapiens, T47D) was 1000 nM, the pIC50 ([7]; Homo sapiens, T47D) was 5.34 and the CC50 ([7]; Homo sapiens, T47D, read-out: LC50) was 74100 nM. For the same molecule, the TGI ([7]; T-47D, breast cancer) was 4600 nM, the GI50 ([8]; Homo sapiens, OVCAR-5) was 1000 nM and the pIC50 ([8]; Homo sapiens, OVCAR-5) was 5.60. It also gave a CC50 ([8]; Homo sapiens, OVCAR-5, read-out: LC50) of 46800 nM, a TGI ([8]; OVCAR-5, ovarian cancer) of 5400 nM and a GI50 ([9]; Homo sapiens, MOLT-4) of 400 nM. It also gave a pIC50 ([9]; Homo sapiens, MOLT-4) of 6.22, a CC50 ([9]; Homo sapiens, MOLT-4, read-out: LC50) of over 100000 nM and a TGI ([9]; MOLT-4, leukemia) of 12000 nM. The GI50 ([10]; Homo sapiens, OVCAR-4) was 1000 nM, the pIC50 ([10]; Homo sapiens, OVCAR-4) was 5.52 and the CC50 ([10]; Homo sapiens, OVCAR-4, read-out: LC50) was 40700 nM. It also gave a TGI ([10]; OVCAR-4, ovarian cancer) of 5100 nM, a GI50 ([11]; Homo sapiens) of 600 nM and a pIC50 ([11]; Homo sapiens) of 5.89. The CC50 ([11]; Homo sapiens, read-out: LC50) was 53700 nM, the TGI ([11]; ovarian cancer) was 4600 nM and the TGI ([12]; HS 578T, breast cancer) was 5600 nM. The GI50 ([12]; Homo sapiens, Hs-578T) was 1600 nM, the pIC50 ([12]; Homo sapiens, Hs-578T) was 5.23 and the CC50 ([12]; Homo sapiens, Hs-578T, read-out: LC50) was 93300 nM. For the same molecule, the GI50 ([13]; Homo sapiens, SF-295) was 700 nM, the pIC50 ([13]; Homo sapiens, SF-295) was 5.85 and the CC50 ([13]; Homo sapiens, SF-295, read-out: LC50) was 24000 nM. The TGI ([13]; SF-295, CNS cancer) was 4400 nM, the GI50 ([14]; Homo sapiens) was 400 nM and the pIC50 ([14]; Homo sapiens) was 6.10. It also gave a CC50 ([14]; Homo sapiens, read-out: LC50) of 33100 nM, a TGI ([14]; renal cancer) of 8500 nM and a GI50 ([15]; Homo sapiens, SNB-19) of 1000 nM. For the same molecule, the pIC50 ([15]; Homo sapiens, SNB-19) was 5.59, the CC50 ([15]; Homo sapiens, SNB-19, read-out: LC50) was 95500 nM and the TGI ([15]; SNB-19, CNS cancer) was 10000 nM. It also gave a GI50 ([16]; Homo sapiens, SK-MEL-2) of 1300 nM, a pIC50 ([16]; Homo sapiens, SK-MEL-2) of 5.52 and a CC50 ([16]; Homo sapiens, SK-MEL-2, read-out: LC50) of 6300 nM. For the same molecule, the TGI ([16]; SK-MEL-2, melanoma) was 2800 nM, the GI50 ([17]; Homo sapiens, UO-31) was 500 nM and the pIC50 ([17]; Homo sapiens, UO-31) was 5.89. The CC50 ([17]; Homo sapiens, UO-31, read-out: LC50) was 26900 nM, the TGI ([17]; UO-31, renal cancer) was 3800 nM and the GI50 ([18]; Homo sapiens, OVCAR-3) was 1900 nM. It also gave a pIC50 ([18]; Homo sapiens, OVCAR-3) of 5.40, a CC50 ([18]; Homo sapiens, OVCAR-3, read-out: LC50) of over 100000 nM and a TGI ([18]; OVCAR-3, ovarian cancer) of 9100 nM. The GI50 ([19]; Homo sapiens, K562) was 500 nM, the pIC50 ([19]; Homo sapiens, K562) was 6.22 and the CC50 ([19]; Homo sapiens, K562, read-out: LC50) was over 100000 nM. It also gave a TGI ([19]; K-562, leukemia) of 100000 nM, a GI50 ([20]; Homo sapiens) of 900 nM and a pIC50 ([20]; Homo sapiens) of 5.64. For the same molecule, the CC50 ([20]; Homo sapiens, read-out: LC50) was over 100000 nM, the TGI ([20]; leukemia) was 50000 nM and the TGI ([21]; COLO 205, colon cancer) was 1500 nM. It also gave a GI50 ([21]; Homo sapiens, COLO 205) of 400 nM, a pIC50 ([21]; Homo sapiens, COLO 205) of 6.15 and a CC50 ([21]; Homo sapiens, COLO 205, read-out: LC50) of 4700 nM. For the same molecule, the inhibition at 10 µM ([22]; read-out: %inhibition at 10 μM) was 57.9%, the inhibition at 100 µM ([22]; read-out: %inhibition at 100 μM) was 67.1% and the TGI ([23]; HCT-116, colon cancer) was 11000 nM. For the same molecule, the GI50 ([23]; Homo sapiens, HCT-116) was 400 nM, the pIC50 ([23]; Homo sapiens, HCT-116) was 6.40 and the CC50 ([23]; Homo sapiens, HCT-116, read-out: LC50) was 45700 nM. For the same molecule, the GI50 ([24]; Homo sapiens, SF-268) was 1300 nM, the pIC50 ([24]; Homo sapiens, SF-268) was 5.46 and the CC50 ([24]; Homo sapiens, SF-268, read-out: LC50) was 51300 nM. For the same molecule, the TGI ([24]; SF-268, CNS cancer) was 6600 nM, the GI50 ([25]; Homo sapiens, IGROV-1) was 800 nM and the pIC50 ([25]; Homo sapiens, IGROV-1) was 5.74. The CC50 ([25]; Homo sapiens, IGROV-1, read-out: LC50) was over 100000 nM, the TGI ([25]; IGROV1, ovarian cancer) was 12000 nM and the TGI ([26]; HCC-2998, colon cancer) was 2200 nM. It also gave a GI50 ([26]; Homo sapiens, HCC 2998) of 900 nM, a pIC50 ([26]; Homo sapiens, HCC 2998) of 5.80 and a CC50 ([26]; Homo sapiens, HCC 2998, read-out: LC50) of 5300 nM. For the same molecule, the zone of inhibition at 100 µg/mL [27] was 0 mm.
